Results as given in ChEMBL document CHEMBL1926540, “Conformationally restricted analogs of the direct thrombin inhibitor FM 19” (Bioorg Med Chem, 2011).

Target: Prothrombin (Homo sapiens, UniProt P00734)
Assay: Inhibition of human alpha-thrombin using sarcosine-Pro-Arg-p-nitroanilide as substrate preincubated for 5 mins before substrate addition measured after 10 mins by spectrophotometry
How it was run: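 Human α-thrombin (>95% pure, 5070 U/mg) kept on ice in assay buffer (10 mM Tris, 150 mM NaCl, pH 7.6). Enzyme preincubated with peptide 5 min at 37 °C, then chromogenic substrate added. Final concentrations: 2 nM enzyme, 200 substrate. Nine peptide concentrations, each in triplicate.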

Row | IC50 | Compound
1 | 19.5 µM | Cc1ccc(C[C@H](NC(=O)[C@@H](C)NC(=O)[C@@H]2CCCN2C(=O)[C@@H]2C[C@@H]3CCCC[C@@H]3N2C(=O)[C@H]2CC[C@@H](N=C(N)N)CC2)C(N)=O)cc1
2 | 4.4 µM | Cc1ccc(C[C@H](NC(=O)[C@@H](C)NC(=O)[C@@H]2CCCN2C(=O)[C@@H]2C[C@@H]3CCCC[C@@H]3N2C(=O)[C@H](N)CCCN=C(N)N)C(N)=O)cc1
3 | 9.8 µM | Cc1ccc(C[C@H](NC(=O)[C@@H](C)NC(=O)[C@@H]2CCCN2C(=O)[C@@H]2C[C@@H]3CCCC[C@@H]3N2C(=O)[C@@H](C)CCCN=C(N)N)C(N)=O)cc1
4 | 26.2 µM | Cc1ccc(C[C@H](NC(=O)[C@@H](C)NC(=O)[C@@H]2CCCN2C(=O)[C@@H]2C[C@@H]3CCCC[C@@H]3N2C(=O)Cc2cccc(C(=N)N)c2)C(N)=O)cc1
5 | 0.45 µM | Cc1ccc(C[C@H](NC(=O)[C@@H](C)NC(=O)[C@@H]2CCCN2C(=O)[C@@H]2C[C@@H]3CCCC[C@@H]3N2C(=O)Cc2ccc(C(=N)N)cc2)C(N)=O)cc1
6 | 1.03 µM | Cc1ccc(C[C@H](NC(=O)[C@@H](C)NC(=O)[C@@H]2CCCN2C(=O)[C@@H]2C[C@@H]3CCCC[C@@H]3N2C(=O)c2cccc(C(=N)N)c2)C(N)=O)cc1
7 | 0.51 µM | Cc1ccc(C[C@H](NC(=O)[C@@H](C)NC(=O)[C@@H]2CCCN2C(=O)[C@@H]2C[C@@H]3CCCC[C@@H]3N2C(=O)c2ccc(C(=N)N)cc2)C(N)=O)cc1
8 | 2.5 µM | Cc1ccc(C[C@H](NC(=O)[C@@H](C)NC(=O)[C@@H]2CCCN2C(=O)[C@@H]2C[C@@H]3CCCC[C@@H]3N2C(=O)[C@H]2CC[C@H](N=C(N)N)CC2)C(N)=O)cc1
9 | 73 µM | Cc1ccc(C[C@H](NC(=O)[C@@H](C)NC(=O)[C@@H]2CCCN2C(=O)[C@@H]2C[C@@H]3CCCC[C@@H]3N2C(=O)[C@@H](N)CCCN=C(N)N)C(N)=O)cc1
10 | 0.57 µM | Cc1ccc(C[C@H](NC(=O)[C@@H](C)NC(=O)[C@@H]2CCCN2C(=O)[C@@H]2C[C@@H]3CCCC[C@@H]3N2C(=O)c2ccc(NC(=N)N)cc2)C(N)=O)cc1
11 | 601 µM | H-RPPGF-OH
12 | 98 µM | Cc1ccc(C[C@H](NC(=O)[C@@H](C)NC(=O)[C@@H]2CCCN2C(=O)[C@@H]2C[C@@H]3CCCC[C@@H]3N2C(=O)[C@H](C)CCCN=C(N)N)C(N)=O)cc1
